Laboratory results from ChEMBL document CHEMBL1130393, “Antitumor agents. 178. Synthesis and biological evaluation of substituted 2-aryl-1,8-naphthyridin-4(1H)-ones as antitumor agents that inhibit tubulin polymerization” (J Med Chem, 1997).

Key:
[1] = tested on: SK-MEL-5; test: In vitro antitumor activity against SK-MEL-5 tumor cell lines; format: functional; details: Homo sapiens
[2] = tested on: OVCAR-3; test: In vitro antitumor activity against OVCAR-3 tumor cell lines; format: functional; details: Homo sapiens
[3] = molecular target: Tubulin (Bos taurus, UniProt Q6B856+Q862L2+Q862F3); test: Inhibition of tubulin polymerization; format: functional
[4] = tested on: NCI-H460; test: In vitro antitumor activity against NCI-H460 tumor cell lines; format: functional; details: Homo sapiens
[5] = tested on: MDA-MB-435; test: In vitro antitumor activity against MDA-MB-435 NCI 's human tumor cell lines; format: functional
[6] = tested on: MDA-N; test: In vitro antitumor activity against MDA-N tumor cell lines; format: functional; details: Homo sapiens
[7] = tested on: HL-60; test: In vitro antitumor activity against HL-60(TB) tumor cell lines; format: functional; details: Homo sapiens
[8] = tested on: CAKI-1; test: In vitro antitumor activity against CAKI-1 tumor cell lines; format: functional; details: Homo sapiens
[9] = tested on: HCT-116; test: In vitro antitumor activity against HCT116 tumor cell lines; format: functional; details: Homo sapiens
[10] = tested on: U-251; test: In vitro antitumor activity against U-251 tumor cell lines; format: functional; details: Homo sapiens
[11] = tested on: SF-295; test: In vitro antitumor activity against SF-295 tumor cell lines; format: functional; details: Homo sapiens
[12] = tested on: PC-3; test: In vitro antitumor activity against PC-3 tumor cell lines; format: functional; details: Homo sapiens
[13] = tested on: Tumor Cell line; test: In vitro antitumor activity against NCI 's human tumor cell lines; format: functional; details: read-out: Average log GI50 (converted)
Outline: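 NCI in vitro screen of 60 human tumor cell lines. […] The value is calculated from all cell lines tested.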

[14] = molecular target: Tubulin (Bos taurus) (UniProt Q6B856+Q862L2+Q862F3); test: Inhibition of radiolabeled colchicine binding to tubulin; format: protein assay; design: concentration or dose not given beside the values; details: concentration not given here
Outline: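 Measured by DEAE-cellulose filter binding. The 0.1 mL mixture held bovine brain tubulin 1.0 µM, 1.0 M monosodium glutamate (pH 6.6), 1 mM MgCl2, 0.1 mM GTP, 5.0 µM [3H]colchicine, 5% DMSO and inhibitor at 5.0 µM. It was incubated 20 min at 37 °C, filtered through two DEAE-cellulose papers, washed with water and counted by liquid scintillation.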

[15] = tested on: Tumor Cell line; test: log molar concentration required to cause total growth inhibition of NCI 's human tumor cell lines; format: functional; details: read-out: Log TGI (converted)
Outline: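 NCI 60 human tumor cell line in vitro screen. TGI is the log molar concentration giving total growth inhibition, calculated from all cell lines tested.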

[16] = tested on: Panel prostate (Carcinoma cell lines); test: log molar concentration required to cause total growth inhibition of prostate tumor cell lines; format: functional; details: Homo sapiens, read-out: Log TGI (converted)
Outline: (§1)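 TGI from the NCI 60 human tumor cell line in vitro screen: log of the molar drug concentration causing total growth inhibition, reported for the named cell panel.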

[17] = tested on: Panel renal (Carcinoma cell lines); test: log molar concentration required to cause total growth inhibition of renal tumor cell lines; format: functional; details: Homo sapiens, read-out: Log TGI (converted); outline: as §1
[18] = tested on: Panel colon (Carcinoma cell lines); test: log molar concentration required to cause total growth inhibition of colon tumor cell lines; format: functional; details: Homo sapiens, read-out: Log TGI (converted); outline: as §1
[19] = tested on: Panel CNS (Carcinoma cell lines); test: log molar concentration required to cause total growth inhibition of CNS cancer cell lines; format: functional; details: Homo sapiens, read-out: Log TGI (converted); outline: as §1
[20] = tested on: NSCLC; test: log molar concentration required to cause total growth inhibition of non-small cell lung tumor cell lines; format: functional; details: Homo sapiens, read-out: Log TGI (converted); outline: as §1
[21] = tested on: Panel ovarian (Carcinoma cell lines); test: log molar concentration required to cause total growth inhibition of ovarian tumor cell lines; format: functional; details: Homo sapiens, read-out: Log TGI (converted); outline: as §1
[22] = tested on: Melanoma tumor cell line; test: log molar concentration required to cause total growth inhibition of melanomic tumor cell lines; format: functional; details: Homo sapiens, read-out: Log TGI (converted); outline: as §1
[23] = tested on: Panel breast (Carcinoma cell lines); test: log molar concentration required to cause total growth inhibition of breast tumor cell lines; format: functional; details: Homo sapiens, read-out: Log TGI (converted); outline: as §1
[24] = tested on: Leukemic tumor cell line; test: log molar concentration required to cause total growth inhibition of leukemic tumor cell lines; format: functional; details: Homo sapiens, read-out: Log TGI (converted); outline: as §1

SMILES	GI50 [1] [nM]	GI50 [2] [nM]	IC50 [3] [nM]	GI50 [4] [nM]	GI50 [5] [nM]	GI50 [6] [nM]	GI50 [7] [nM]	GI50 [8] [nM]	GI50 [9] [nM]	GI50 [10] [nM]	GI50 [11] [nM]	GI50 [12] [nM]	GI50 [13] [nM]	inhibition [14] [%]	other results
Cc1cccc(-c2cc(O)c3ccc(C)nc3n2)c1	126	490	1900	17.8	32.4	31.6	26.9	427	120	200	60.3	138	97.7	–	–
Cc1cc(C)c2c(O)cc(-c3cccc4ccccc34)nc2n1	468	347	780	631	191	234	245	9550	380	372	589	759	1050	15	–
Oc1cc(-c2ccc3ccccc3c2)nc2ncc(Cl)cc12	2950	2630	2500	4070	851	1550	1780	7590	3980	4790	5500	3090	5750	–	–
Cc1cccc(-c2cc(O)c3c(C)ccnc3n2)c1	33.9	22.4	1800	36.3	< 10	11	18.2	53.7	46.8	53.7	30.2	33.1	57.5	–	–
Cc1ccc2c(=O)cc(-c3cccc(F)c3)[nH]c2n1	22.4	19.5	530	33.1	12.3	14.4	22.4	45.7	28.2	38	28.8	34.7	42.7	41	TGI [15]: 4680 nM; TGI [16]: 1580 nM; TGI [17]: 64600 nM; TGI [18]: 550 nM; TGI [19]: 2240 nM; TGI [20]: 5750 nM; TGI [21]: 10200 nM; TGI [22]: 24000 nM; TGI [23]: 575 nM; TGI [24]: 2750 nM
Cc1cccc(-c2cc(O)c3c(C)cc(C)nc3n2)c1	34700	30200	2300	44700	20000	20900	12900	56200	17800	53700	64600	31600	38000	–	–
Cc1ccnc2nc(-c3cccc4ccccc34)cc(O)c12	< 10	< 10	930	< 10	< 10	< 10	< 10	12	< 10	< 10	10.7	19.9	35.5	37	–
Oc1cc(-c2ccc3ccccc3c2)nc2ncccc12	3470	8320	14000	3800	1780	1660	1820	5620	3800	4370	9120	10500	8130	–	–
Cc1ccc2c(O)cc(-c3cccc4ccccc34)nc2n1	13.8	< 10	660	17.4	< 10	< 10	< 10	6030	< 10	15.5	24	30.2	66.1	40	–
Cc1cc(C)c2c(O)cc(-c3cccc(Cl)c3)nc2n1	117	170	770	224	13.2	19.1	74.1	204	170	295	47.9	27.5	347	22	TGI [15]: 26300 nM; TGI [16]: 3090 nM; TGI [17]: 58900 nM; TGI [18]: 28800 nM; TGI [19]: 5010 nM; TGI [20]: > 100000 nM; TGI [21]: 30200 nM; TGI [22]: 72400 nM; TGI [23]: 1230 nM; TGI [24]: 81300 nM
Cc1ccc2c(O)cc(-c3ccc4ccccc4c3)nc2n1	3310	3630	5100	3800	1580	1950	1780	5370	3980	4570	3800	2630	4570	–	–
Cc1ccc2c(O)cc(-c3cccc(Cl)c3)nc2n1	31.6	< 10	890	41.7	< 10	> 100000	28.8	41.7	25.7	64.6	22.9	> 100000	170	38	TGI [15]: 21400 nM; TGI [16]: > 100000 nM; TGI [17]: > 100000 nM; TGI [18]: 3090 nM; TGI [19]: 1950 nM; TGI [20]: 24500 nM; TGI [21]: 10500 nM; TGI [22]: 69200 nM; TGI [23]: 3800 nM; TGI [24]: > 100000 nM
Cc1cnc2nc(-c3ccc4ccccc4c3)cc(O)c2c1	363	355	2100	398	105	132	141	617	468	468	550	407	741	–	–
Cc1cc(C)c2c(O)cc(-c3ccc4ccccc4c3)nc2n1	2190	20000	> 40000	13200	2950	3240	3470	51300	12600	15800	14800	5500	13500	–	–
Cc1ccnc2nc(-c3ccc4ccccc4c3)cc(O)c12	437	1290	1800	1050	204	204	204	2400	427	646	1480	1380	1200	–	–
Oc1cc(-c2cccc3ccccc23)nc2ncccc12	< 10	< 10	1100	38.9	< 10	< 10	< 10	15.1	< 10	10.2	< 10	17.8	35.5	–	–
Cc1cnc2nc(-c3cccc4ccccc34)cc(O)c2c1	< 10	< 10	550	< 10	< 10	< 10	< 10	< 10	< 10	< 10	< 10	< 10	19.1	46	–
Cc1cc(C)c2c(O)cc(-c3cccc(F)c3)nc2n1	37.1	18.2	740	53.7	< 10	12.9	37.1	35.5	< 10	64.6	33.1	61.7	85.1	29	TGI [15]: 5620 nM; TGI [16]: 49000 nM; TGI [17]: 49000 nM; TGI [18]: 1170 nM; TGI [19]: 9770 nM; TGI [20]: 2510 nM; TGI [21]: 5500 nM; TGI [22]: 13800 nM; TGI [23]: 1000 nM; TGI [24]: 2450 nM
Cc1cccc(-c2cc(O)c3cc(C)cnc3n2)c1	288	251	1500	389	< 10	< 10	174	437	407	170	417	309	646	–	–
